Reference: PubChem BioAssay
Calls of active or inactive are those of the source.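 The calls were made as follows, unless noted: active = fluorescence slope higher than the sample average by over 3 SD (cut at about -0.22 in these data, passing the limit was not always enough); inactive = the rest.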

What was measured:
[1] = inhibitors of TNFa-induced NFkB p65 translocation, primary screen, imaging, HUVEC, MLSMR starter and 10KST1 sets (AID 438;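 active = inhibition above 20% together with a positive visual image hit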;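 also: compound added about 3h40 before a 20 min TNFalpha stimulation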;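 as to inhibition: signal is the nuclear over cytoplasmic p65 intensity ratio per well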); conditions: HUVEC TNFa-induced p65 nuclear translocation; cell count: measured here: nuclei count (cytotoxicity indicator), at 2.08 µM; inhibition: at 2 µM, stronger effect = higher value, 0% TNFa-plus-vehicle, 100% no-TNFa wells
[2] = inhibitors of mutant huntingtin aggregation, primary screen, imaging, exon1htt(103Q)mCFP cells, high-content imaging (AID 483;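 active = visual image review flags a hit and inhibition of aggregation exceeds 20%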;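 also: compound exposure lasted 3 days before fixation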;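 as to nuclei count: percent of the per-plate median nuclei count of sample wells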); conditions: exon1htt(103Q)mCFP cell line, aggregate imaging, at 2 µM; inhibition of aggregation: stronger effect = higher value; nuclei count: measured here: cell count, toxicity
[3] = inhibitors of E-selectin induction by TNFa, primary screen, imaging, HUVEC, immunofluorescence, MLSMR starter and 10KST1 sets (AID 487;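 active = visually confirmed hit in the image check and inhibition above 20%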;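 as to inhibition: signal is fraction of cell area covered by stained E-selectin grains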;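 as to nuclei count: 100% = median nuclei count of all wells on the same plate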); conditions: HUVEC TNFalpha-induced E-selectin immunofluorescence imaging, at 2 µM; inhibition: stronger effect = higher value; nuclei count: measured here: cell number, toxicity
[4] = target: Voltage-gated potassium channel subunit beta-2 (Rattus norvegicus) (UniProt P62483); experiment: KvBeta enzyme negative modulators, primary screen, biochemical, NADPH fluorescence (AID 622); conditions: recombinant KvBeta, 4-cyanobenzaldehyde reduction, at 10 µM, stronger effect = higher value;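 also: slope of raw intensity against log time taken from 70 to 1610 s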
[5] = target: Voltage-gated potassium channel subunit beta-2 (Rattus norvegicus) (UniProt P62483); experiment: KvBeta positive modulators, primary screen, biochemical, NADPH fluorescence (AID 623;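 active = NADPH fluorescence slope more negative than the mean of all samples by about 3 SD, 99.7% confidence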;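 also: fluorescence intensity change per second fitted from 20 to 320 s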); conditions: Recombinant KvBeta, NADPH fluorescence decrease slope, 10 min; at 10 µM; stronger effect = lower value
[6] = target: Muscarinic acetylcholine receptor M4 (Homo sapiens) (UniProt P08173); experiment: compounds altering M4/GIRK thallium flux, either direction, primary screen, M4 allosteric agonist project, cell-based, HEK293 M4/GIRK, BTC-AM (AID 625;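 active = fluorescence slope after compound addition differing from the mean of all tested samples at 99.7% confidence, mostly higher but some lower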;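 also: thallium influx through GIRK channels coupled to M4 in HEK293 cells with BTC-AM dye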); conditions: at 10 µM, actives lie on both sides
Outline: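 Material – HEK293 cells with M4 receptor and GIRK channels · Buffer or medium – pH 7.3 thallium assay buffer · Doses – one dose, 10 µM final · Timing – cells overnight at 37 °C, BTC-AM loading 1 h, reads 2 min total · Measured by – kinetic fluorescence with BTC-AM dye · Controls – carbachol and DMSO controls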

[7] = inhibitors of Sendai virus-induced IRF3 signaling, primary screen, TLR/RLR signaling modifier project, cell-based, Sendai virus stimulus, luciferase, 10K MLSCN set (AID 602276;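 active = inhibition at or above 50% at 10 µM; inactive = inhibition below 50%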;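 also: firefly luciferase from ISG56 promoter only with Renilla not read in this screen; 0% = Sendai virus plus DMSO and 100% = medium plus DMSO without virus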); conditions: HEK293 RL24 IRF3 luciferase reporter, at 10 µM, stronger effect = higher value
[8] = inhibitors of poly I:C-induced TLR3 signaling, primary screen, cell-based, poly I:C stimulus, luciferase, 10K MLSCN set (AID 602277;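 active = inhibition of the reporter signal at or above 50%; inactive = inhibition below 50%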); conditions: HEK293-TLR3 RL24 IRF3 luciferase reporter, at 10 µM, stronger effect = higher value

Chain of Muscarinic acetylcholine receptor M4 (Homo sapiens) (P08173 whole entry, looked up): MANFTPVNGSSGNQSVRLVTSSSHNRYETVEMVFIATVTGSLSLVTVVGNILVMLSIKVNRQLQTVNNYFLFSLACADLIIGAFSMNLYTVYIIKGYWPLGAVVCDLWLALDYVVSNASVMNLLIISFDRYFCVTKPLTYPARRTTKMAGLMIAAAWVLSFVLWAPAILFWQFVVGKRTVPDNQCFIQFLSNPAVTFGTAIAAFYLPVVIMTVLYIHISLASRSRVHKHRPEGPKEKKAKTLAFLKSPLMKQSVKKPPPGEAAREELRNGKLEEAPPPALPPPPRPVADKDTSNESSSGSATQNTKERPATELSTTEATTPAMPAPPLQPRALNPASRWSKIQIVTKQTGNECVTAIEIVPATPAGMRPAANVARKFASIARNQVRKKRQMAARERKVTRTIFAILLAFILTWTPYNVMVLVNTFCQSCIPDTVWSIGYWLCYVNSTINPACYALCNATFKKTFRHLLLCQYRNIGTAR
Chain of Voltage-gated potassium channel subunit beta-2 (Rattus norvegicus) (P62483 whole entry, looked up): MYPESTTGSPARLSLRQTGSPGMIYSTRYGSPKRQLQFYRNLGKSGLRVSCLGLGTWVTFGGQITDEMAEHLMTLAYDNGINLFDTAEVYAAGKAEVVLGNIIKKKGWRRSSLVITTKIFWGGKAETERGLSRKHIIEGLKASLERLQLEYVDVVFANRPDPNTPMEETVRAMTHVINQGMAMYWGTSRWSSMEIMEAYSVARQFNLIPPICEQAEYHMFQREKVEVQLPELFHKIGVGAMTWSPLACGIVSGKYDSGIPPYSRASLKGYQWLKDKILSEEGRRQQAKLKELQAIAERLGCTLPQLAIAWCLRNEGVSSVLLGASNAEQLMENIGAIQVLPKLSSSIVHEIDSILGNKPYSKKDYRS

Compound	cell count [1]	inhibition [1]	inhibition of aggregation [2]	nuclei count [2] [%]	inhibition [3]	nuclei count [3] [%]	fluorescence slope [4]	NADPH fluorescence slope [5]	fluorescence slope [6]	inhibition [7]	inhibition [8]
FC(F)Sc1nnc(-c2cccs2)n1-c1ccccc1	824	-5% (inactive)	-10.1% (inactive)	95.3	-146% (inactive)	122	-0.532 (inactive)	-3.2e-05 (inactive)	0.00612 (inactive)	17.7% (inactive)	31% (inactive)
c1ccc(-c2nn3nnnc3c3ccccc23)cc1	194	-3% (inactive)	6.8% (inactive)	91.1	-2.7% (inactive)	85.1	-0.573 (inactive)	-2.5e-05 (inactive)	0.00565 (inactive)	8.1% (inactive)	20.5% (inactive)
COC(=O)c1ccccc1NC(=O)C1CCCCC1C(=O)O (stereo not drawn)	266	2.8% (inactive)	15.8% (inactive)	98.8	-39.2% (inactive)	85.6	-0.556 (inactive)	-2.1e-05 (inactive)	0.00471 (inactive)	12.8% (inactive)	11.6% (inactive)
COc1ccc(-c2cc(C(=O)N3CCN(Cc4ccccc4)CC3)no2)cc1OC	463	-23% (inactive)	-5.8% (inactive)	106	-36% (inactive)	112	-0.318 (inactive)	-6.6e-05 (inactive)	0.00627 (inactive)	8.32% (inactive)	12.9% (inactive)
COC(=O)c1ccc2ncccc2c1	378	2.6% (inactive)	9.1% (inactive)	106	-10.4% (inactive)	95.7	-0.536 (inactive)	-8.5e-05 (inactive)	0.00451 (inactive)	-15.2% (inactive)	-24.8% (inactive)
O=C(CS(=O)(=O)c1cn(Cc2ccc(F)cc2)c2ccccc12)N1CCCCC1	474	-0.2% (inactive)	-5% (inactive)	116	16.9% (inactive)	110	-0.303 (inactive)	-6.4e-05 (inactive)	0.00645 (inactive)	3.28% (inactive)	11.2% (inactive)
O=S(=O)(c1ccc(Br)s1)N1CCCCC1	479	-1.6% (inactive)	-18.8% (inactive)	100	0.6% (inactive)	106	-0.615 (inactive)	4.4e-05 (inactive)	0.00346 (inactive)	5.16% (inactive)	9.33% (inactive)
O=C(C1CCN(S(=O)(=O)Cc2ccccc2)CC1)N1CCN(c2ncccn2)CC1	354	-9.2% (inactive)	0.1% (inactive)	67	34.3% (inactive)	96.8	-0.431 (inactive)	-0.000431 (inactive)	0.00525 (inactive)	-3.88% (inactive)	-4.47% (inactive)
